In the library only some 2% were active in any assay of this set; here they are far more common.
SR-BI DiI inh: inhibitors of mouse SR-BI mediated HDL lipid uptake; Q61009; ldlA[mSR-BI] CHO cells, DiI-HDL uptake fluorescence, 3 h; inhibition, % at 12.5 µM; 320,000 tested, 0.96% active; AID 488896;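 active means mean replicate inhibition of at least 70% and a set share of replicates each scoring 70 or more; inconclusive means meets just one of the two criteria; inactive means fails both criteria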;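 further: 0% = median of neutral control wells and 100% = median of positive control wells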
dFosB act-1: activators of mouse delta FosB homodimer | P13346 | purified delta FosB, TAMRA-CDK5 oligo fluorescence polarization; percent of positive-control signal above neutral wells | activation, % at 25 µM | 340,000 tested, 0.99% active;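 active means mean activation above about 17%, with every replicate also reaching it, limit read from the data, passing the limit was not always enough; inconclusive means only one of the two conditions met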
Target sequence (P13346 whole entry, looked up): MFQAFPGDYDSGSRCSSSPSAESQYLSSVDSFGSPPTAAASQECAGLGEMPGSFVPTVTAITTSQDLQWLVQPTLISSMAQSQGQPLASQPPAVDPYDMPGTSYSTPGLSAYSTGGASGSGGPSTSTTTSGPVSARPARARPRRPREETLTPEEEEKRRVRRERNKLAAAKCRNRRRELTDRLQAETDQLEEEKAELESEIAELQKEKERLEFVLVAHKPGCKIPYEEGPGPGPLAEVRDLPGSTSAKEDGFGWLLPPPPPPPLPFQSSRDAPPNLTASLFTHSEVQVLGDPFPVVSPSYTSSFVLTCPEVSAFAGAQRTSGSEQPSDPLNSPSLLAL
SR-BI uptake up: enhances SR-BI lipid uptake from DiI-HDL; CHO ldlA[mSR-BI] cells, DiI-HDL uptake fluorescence, 3 h; 100 = double the neutral-control signal; activation, % at 12.5 µM; 320,000 tested, 0.096% active; AID 504775;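 active means mean replicate activation of at least 60% and every replicate at or above 60%; inconclusive means mean or all-replicate condition met, but not both; inactive means mean below 60% and not all replicates reaching 60%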;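 further: 0% = median plate neutral-control signal and 100% = twice that signal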
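Material – SR-BI-overexpressing, LDLR-lacking CHO cells · Medium – BSA-supplemented, HEPES-buffered Ham's F12, pH 7.4 · Doses – single concentration · Times – compound with DiI-HDL co-incubation, 3 h at 37 °C · Measured by – bottom-read fluorescence, 550/595 nm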
CDK5 p35 inh: blocks human CDK5/p35 kinase activity; Recombinant CDK5/p35, ADP-Glo luminescence, 60 min; 330,000 tested, 0.01% active; inhibition, % at 10 µM; AID 488839;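 active means highest replicate inhibition of at least 50% and at least 75% of replicates reaching 50%; inconclusive means only one of the two criteria met; inactive means both criteria failed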;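 further: plate controls were DMSO neutral control for no effect and GW8510 at 10 µM for full effect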
dFosB act-2: activators of mouse delta FosB homodimer DNA binding | shares compounds with dFosB act-1 | purified delta FosB, TAMRA-CDK5 oligo fluorescence polarization; normalised: neutral wells 0, positive control 100 | activation, % at 24.9 µM | 2,400 tested, under 10 active;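 active means highest replicate activation at or above 34% and every replicate reaching that threshold; inconclusive means meets only one of the two criteria; inactive means meets neither criterion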;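 further: higher polarization means more probe DNA bound by delta FosB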
Active calls of the source: *; ? = inconclusive; / = no result given.

SMILES	SR-BI DiI inh	dFosB act-1	SR-BI uptake up	CDK5 p35 inh	dFosB act-2
Cc1ccc2sc(NC(=O)c3ccc(N4C(=O)CCC4=O)cc3)nc2c1C	61	-3	-61	0	/
COc1ccc(OC)c(CN2CCN(C(=O)c3cc(S(=O)(=O)Nc4ccccc4OC)ccc3C)CC2)c1	69	-5	-69	0	/
O=C(CN1CCc2ccccc2C1)Nc1ccccc1C(F)(F)F	-6	-2	6	0	/
CS(=O)(=O)Nc1cccc(S(=O)(=O)N2CCN(C(=O)c3ccccc3)CC2)c1	6	3	-6	-1	/
CCOc1ccc(CCN2C(=O)C(=O)N([C@@H](Cc3ccc(O)cc3)CN3CCC[C@@H]3CN3C(=O)C(=O)NC[C@@H]3Cc3ccccc3)C[C@@H]2Cc2ccccc2)cc1	8	-8	-8	1	/
Cc1ccc(-c2cc(C(=O)Nc3cccnc3)[nH]n2)c(O)c1C	/	25*	/	-1	3
COC(=O)Nc1sc2c(c1C(N)=O)CCC(C)C2 (stereo not drawn)	48	-5	-48	2	/
COC(=O)CCCC(=O)NC(C)c1cnn(-c2ccccc2C)c1C (stereo not drawn)	-6	3	6	1	/
Cc1cccc(/C=N/NC(=O)c2ccc(NC(=O)c3ccc(Cl)cc3)cc2)n1	77*	41*	-77	0	7
O=C(NCc1ccc(F)cc1)c1ccc(CS(=O)Cc2ccccc2Cl)o1 (stereo not drawn)	-7	-11	7	-2	/
O=C(Nc1ccc(N2CCN(C(=O)c3ccco3)CC2)cc1)c1ccc([N+](=O)[O-])cc1Cl	59	-12	-59	0	/
O=S(=O)(c1ccc2c(c1)OCO2)N1CCN(c2nnnn2-c2ccccc2)CC1	-20	25*	20	0	1
C(=N\Nc1nc(N2CCCCC2)nc(N2CCCCC2)n1)/c1c[nH]c2ccccc12	64	-7	-64	-1	/
COc1ccc(NC(=O)c2ccc3c(=O)n(-c4ccc(OC)cc4OC)c(=S)[nH]c3c2)c(OC)c1	63	1	-63	-1	/
O=C(/C=C/c1ccc2c(c1)OCO2)Nc1nc2ccc(F)cc2s1	/	30*	/	0	3
Nc1ncnc2c1ncn2C1O[C@H](CO)[C@@H](O)[C@@H]1O (stereo partly drawn)	-21	-6	21	1	/
O=C(CN1C(=O)S/C(=C\c2ccccc2)C1=O)NNC(=O)c1ccccc1O	4	48*	-4	-2	4
COc1cc(NC(=O)c2ccccc2)c(OC)cc1NC(=O)Cc1ccc(Br)cc1	57	21*	-57	0	8
CCN(CC)S(=O)(=O)c1ccc(/C=C/C(=O)OCC(=O)Nc2ccc(S(N)(=O)=O)cc2)cc1	6	116*	-6	0	6
COc1ccccc1NC(=O)Cn1nnc(C(=O)NCc2cccs2)c1N	3	22*	-3	0	-7
Cc1ccc(C(=O)Nc2cccc([N+](=O)[O-])c2)cc1S(=O)(=O)Nc1ccc(C(=O)O)cc1	6	-8	-6	-1	/
CCc1ccccc1NC(=O)Cn1nnc(C(=O)NCc2cccs2)c1N	-21	40*	21	1	0
COc1cc(NC(=O)c2ccc3c(=O)n(Cc4ccco4)c(=S)[nH]c3c2)cc(OC)c1OC	/	31*	/	-3	-1
O=C(C[C@@H]1C/C=C\C[C@@H](Cc2ccc(F)cc2)C(=O)OCCNC1=O)NCCO	-32	1	32	0	/
Nc1nc(CSC(=S)N2CCOCC2)nc(Nc2ccccc2)n1	12	-12	-12	0	/
SMILES	SR-BI DiI inh	dFosB act-1	SR-BI uptake up	CDK5 p35 inh	dFosB act-2
COc1ccc(C(=O)Nc2nc(-c3ccccc3)c(C(C)=O)s2)c(OC)c1	21	32*	-21	0	3
COc1ccc(NC(=O)COC(=O)CCc2ccc(S(=O)(=O)N3CCOCC3)cc2)cc1OC	-12	-5	12	2	/
Cc1ccccc1OCCOc1cccc(/C=N/NC(=O)Cc2nnc(N)s2)c1	33	49*	-33	-1	-1
CCC(C)NC(=O)Cn1c(=O)n(CCCCCC(=O)Nc2ccccc2)c(=O)c2sccc21 (stereo not drawn)	14	18*	-14	-1	0
COc1ccc(N2C(=O)c3ccccc3NC2c2ccc(OC)c(Cn3nnc4ccccc43)c2)cc1 (stereo not drawn)	-1	30*	1	3	0
C/C(=N\NC(=O)c1ccc(OC2OCCOC2Oc2ccc(C(=O)N/N=C(\C)c3ccncc3)cc2)cc1)c1ccncc1 (stereo not drawn)	/	97*	/	1	3
